Screens: PubChem BioAssay, The Scripps Research Institute Molecular Screening Center
PP1 inh: counter-screen for PP5 inhibitors: inhibitors of human PP1-alpha | P62136 | purified PP1alpha, OMFP fluorescence | inhibition, % at 6.7 µM | actives 0.9% (n = 320,000) | AID 2235;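 active = inhibition above the mean inhibition of all tested compounds plus 3 SD, computed separately for each screening campaign, cut at about 15% in these data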
Target sequence (P62136 whole entry, looked up): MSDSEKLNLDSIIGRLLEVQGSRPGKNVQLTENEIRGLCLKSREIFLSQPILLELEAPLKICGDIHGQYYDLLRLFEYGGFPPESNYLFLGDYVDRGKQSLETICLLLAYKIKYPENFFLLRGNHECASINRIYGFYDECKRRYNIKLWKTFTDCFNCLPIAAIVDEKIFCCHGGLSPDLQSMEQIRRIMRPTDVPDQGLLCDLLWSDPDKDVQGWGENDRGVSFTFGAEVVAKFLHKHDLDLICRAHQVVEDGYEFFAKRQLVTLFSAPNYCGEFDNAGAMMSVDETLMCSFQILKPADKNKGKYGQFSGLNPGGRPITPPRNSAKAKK
EBNA-1 inh: blocks EBNA-1 binding to DNA; actives 0.34% (n = 300,000); AID 1950; inhibition, % at 14.8 µM; EBNA-1 DNA binding, fluorescence polarization; in the data active = inhibition above about 28%
HCV core dimer: blocks dimerization of HCV core protein. TR-FRET GST/Flag-core106 dimerization, 1536-well. inhibition, % at 5 µM. actives 0.33% (n = 300,000). AID 1899;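 active = inhibition above the mean of all tested compounds plus 3 SD, set per screening campaign, cut at about 45% in these data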
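System – GST-tagged and Flag-tagged HCV core protein residues 1-106 · Repeats – one well for each compound · Technique – TR-FRET 671 and 617 nm emission · Doses – one concentration, 5 µM, in 0.5% DMSO · Times – 4 h, 22.5 °C incubation · Also added – Eu donor and XL665 acceptor anti-tag antibodies · Measure – percent inhibition of core106 dimerization signal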
ZTA counter: counter-screen for EBNA-1 inhibitors: inhibitors of Epstein-Barr virus ZTA; P03206; ZTA-DNA binding, fluorescence polarization; inhibition, % at 11 µM; actives 0.15% (n = 320,000); AID 2234; in the data active = inhibition above about 33%
HCV NS3 hel inh: HCV NS3 helicase inhibition. NS3 helicase DNA unwinding, Cy5 molecular beacon fluorescence. inhibition, % at 10.9 µM. actives 0.56% (n = 290,000). AID 1800;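 active = inhibition above the mean of all tested compounds plus 3 SD, set per campaign, cut at about 35% in these data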
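System: HCV NS3 helicase fragment; control set: DMSO and thioflavine S; technique: Cy5 fluorescence at 0 and 60 min, beacon hairpin quenching; reagent: beacon DNA duplex substrate plus ATP; replicates: singlicate; schedule: 1 h reaction at 25 °C, ATP-initiated; medium: MOPS buffer pH 6.5 with MgCl2, DTT, Tween20, BSA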
NS3 helicase cf: HCV NS3 helicase inhibition, confirmation assay. shares compounds with HCV NS3 hel inh. NS3 helicase DNA unwinding, Cy5 molecular beacon fluorescence. inhibition, % at 10.9 µM. actives 31% (n = 1,600);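 active = inhibition above the mean of all tested compounds plus 3 SD, cutoff set per campaign, cut at about 36% in these data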
DNA FID counter: displaces DNA intercalator in HCV helicase counter-screen; inhibition, % at 7.9 µM; AID 1945; shares compounds with HCV NS3 hel inh; DNA fluorescent intercalator displacement, fluorescence; actives 4% (n = 1,600); in the data active = inhibition above about 37%;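 note: higher means more displacement of ethidium bromide from the DNA hairpin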
PP1 inh confirm: confirmation of human PP1 phosphatase inhibitors | shares compounds with PP1 inh | inhibition, % at 6.7 µM | actives 52% (n = 1,900) | purified PP1alpha, OMFP substrate fluorescence | AID 2358;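 active = mean PP1 inhibition above a set limit taken from the earlier primary screen, cut at about 15% in these data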
PP5 counter: inhibits human PP5 phosphatase in PP1 counter-screen. shares compounds with PP1 inh. inhibition, % at 6.7 µM. purified PP5c, OMFP fluorescence. AID 2360. actives 4% (n = 1,900);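 active = mean PP5 inhibition over triplicate wells above about 9.5% taken from the earlier PP1 screen, limit read from the data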
Of the large screens only hits and unclear results are named; the others gave an inactive call (follow-up assays come after a bar, where shown). A selection: hits, their analogues and other compounds. The true share with any hit is near 1.9%.

COc1ccc2[nH]cc(CCn3ccc(=O)c(C)c3C)c2c1	none
Cc1cc(-c2nnc(CCC(=O)NCCc3ccccc3F)o2)no1	none
CC(O)[C@H](NC(=O)C1(c2ccccc2)CCN(C(=O)OC(C)(C)C)CC1)C(=O)O (stereo not given in full)	none
Cc1ccc(/C=C/c2nc3sc(C(=O)O)c(C)c3c(=O)[nH]2)cc1[N+](=O)[O-]	none
CN(C)/C=C1\C(=O)N(c2ccc([N+](=O)[O-])cc2)N=C1c1ccccc1	PP1 inh 22, HCV NS3 hel inh 40 | NS3 helicase cf 53 | DNA FID counter inactive | PP1 inh confirm inactive | PP5 counter inactive
CCCOc1ccc(C2C(C(=O)c3ccc(C)o3)=C(O)C(=O)N2Cc2ccco2)cc1 (stereo not given)	PP1 inh 27, HCV NS3 hel inh 71 | NS3 helicase cf 98 | DNA FID counter inactive | PP1 inh confirm 39 | PP5 counter inactive
COc1cc(C(c2c(C(=O)O)[nH]c3ccccc23)c2c(C(=O)O)[nH]c3ccccc23)ccc1OCc1ccccc1	PP1 inh 19, HCV NS3 hel inh 37 | NS3 helicase cf inactive | DNA FID counter inactive | PP1 inh confirm 15 | PP5 counter inactive
CC(NC(=O)c1ccc(NC(=O)CC2SC(N3CCCC3)=NC2=O)cc1)c1ccccc1 (stereo not given)	none (no result: EBNA-1 inh, HCV core dimer, HCV NS3 hel inh)
O=C(Cc1cc(=O)[nH][nH]1)N/N=C/C=C/c1ccccc1	PP1 inh 19, HCV NS3 hel inh 40 | NS3 helicase cf inactive | DNA FID counter inactive | PP1 inh confirm inactive | PP5 counter inactive
CCCn1c(=O)c(C(=O)NNS(=O)(=O)c2ccc(C)cc2)c(O)c2ccccc21	none
Nc1c(S(=O)(=O)O)cc(NC(=O)c2ccccc2)c2c1C(=O)c1ccccc1C2=O	PP1 inh 31, HCV NS3 hel inh 81 | NS3 helicase cf 66 | DNA FID counter 61 | PP1 inh confirm 18 | PP5 counter inactive
O=C(Nc1nnc(-c2ccc3c(c2)CCCC3)o1)c1ccccc1Cl	PP1 inh 25, HCV NS3 hel inh 49 | NS3 helicase cf inactive | DNA FID counter inactive | PP1 inh confirm 25 | PP5 counter inactive
CCN(CC)C(=O)CSc1ncnc2sc(C)c(C)c12	none
Cc1cc(C)c(S(=O)(=O)Nc2ccnc(-c3cccnc3)n2)c(C)c1	none
O=C(N/N=C/c1cc(Br)cc([N+](=O)[O-])c1O)c1ccc(NC(=O)c2ccc(F)cc2)cc1	PP1 inh 22, HCV NS3 hel inh 37 | NS3 helicase cf inactive | DNA FID counter inactive | PP1 inh confirm 35 | PP5 counter inactive
COc1ccc2c(c1)cc(C(=O)N/N=C/c1c(O)c(C(=O)O)cc3ccccc13)n2C	PP1 inh 35, HCV NS3 hel inh 80 | NS3 helicase cf 104 | DNA FID counter inactive | PP1 inh confirm 30 | PP5 counter inactive
O=C(COc1ccc2c3c(c(=O)oc2c1)CCCC3)N1C[C@H]2C[C@@H](C1)c1cccc(=O)n1C2	PP1 inh 30, HCV NS3 hel inh 46 | NS3 helicase cf inactive | DNA FID counter inactive | PP1 inh confirm 30 | PP5 counter inactive
COc1ccc2oc(C(=O)OCC(=O)Nc3ccc(OC)c(S(N)(=O)=O)c3)c(C)c2c1	none (no result: HCV NS3 hel inh)
CCc1cc(=O)oc2cc(C)c(CN3CCCC3)c(O)c12	PP1 inh 22, HCV core dimer 86, HCV NS3 hel inh 39 | NS3 helicase cf inactive | DNA FID counter inactive | PP1 inh confirm inactive | PP5 counter inactive
O=C(O)C(c1ccccc1)N1C(=O)/C(=C\c2ccc(-c3ccccc3Cl)o2)SC1=S (stereo not given)	PP1 inh 27, HCV NS3 hel inh 59 | NS3 helicase cf 83 | DNA FID counter 57 | PP1 inh confirm 36 | PP5 counter inactive
CCCn1c(C)cc(/C=C(\C#N)C(=O)OCC(=O)Nc2cccc(S(N)(=O)=O)c2)c1C	none (no result: EBNA-1 inh, HCV core dimer, HCV NS3 hel inh)
COc1ccc(Cl)cc1N(CC(=O)NC(C(C)C)C(C)C)S(C)(=O)=O	none
